GPR7 antag: human neuropeptides B/W receptor 1 antagonism; P48145; GPR7-expressing cells, fluorescence antagonist assay; inhibition, % at 4.4 µM; hit rate 1.1% among 290,000; AID 1861; in the data active means inhibition above about 16%, passing the limit was not always enough;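 further: cells stimulated with the agonist NPW; 0% = agonist with vehicle and 100% = vehicle without agonist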
OX1R antag-1: blocks the human orexin 1 receptor; O43613; CHO/OX1R cells, Fluo-8 calcium fluorescence, orexin A; inhibition, % at 5 µM; hit rate 0.43% among 330,000;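 active means inhibition above its plate's threshold, mean inhibition of all tested compounds on the plate plus 3 SD, cut at about 37% in these data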;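 further: 0% = orexin A challenge wells and 100% = SB-334867-A antagonist wells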
Target sequence (O43613 whole entry, looked up): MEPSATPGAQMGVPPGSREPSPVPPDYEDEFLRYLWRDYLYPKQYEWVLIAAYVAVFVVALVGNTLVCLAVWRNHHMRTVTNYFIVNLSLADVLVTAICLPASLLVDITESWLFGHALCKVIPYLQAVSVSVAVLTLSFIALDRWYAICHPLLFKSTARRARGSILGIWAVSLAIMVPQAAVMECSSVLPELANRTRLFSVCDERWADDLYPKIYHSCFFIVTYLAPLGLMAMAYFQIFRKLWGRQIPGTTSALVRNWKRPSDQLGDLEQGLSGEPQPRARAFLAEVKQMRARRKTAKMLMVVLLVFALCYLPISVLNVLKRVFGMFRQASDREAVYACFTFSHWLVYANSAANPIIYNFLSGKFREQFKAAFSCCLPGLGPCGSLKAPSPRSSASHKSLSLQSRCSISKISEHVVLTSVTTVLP
TAAR1 agonist: human TAAR1 agonism. Q96RJ0. CHO RD-HGA16 TAAR1, Fluo-8 calcium fluorescence; vehicle wells 0%, saturating PEA agonist 100%. activation, % at 3 µM. hit rate 0.99% among 360,000;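 active means activation above the mean activation of all test compounds in the run plus 3 SD, cut at about 38% in these data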
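Test system: RD-HGA16 (CHO) cells co-expressing Gα16 and hTAAR1 / Benchmarks: DMSO vehicle as 0%, PEA at EC100 as 100% / Repeats: no replicates (n 1) / Measure: % activation from peak over basal fluorescence ratio, DMSO-to-PEA scaled / Timing: 17-24 h plating, Fluo-8 75 min 37 °C, 30 min RT / Technique: kinetic Fluo-8 calcium fluorescence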
TAAR1 antag: antagonists of human TAAR1; hit rate 1.5% among 360,000; Q96RJ0; inhibition, % at 3 µM; CHO RD-HGA16 TAAR1, Fluo-8 calcium fluorescence, antagonist;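 active means inhibition above a per-plate cutoff, the mean inhibition of test compounds on that plate plus 3 SD, cut at about 49% in these data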;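 further: 0% = DMSO plus EC80 beta-PEA response and 100% = DMSO alone without agonist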
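Material: RD-HGA16 CHO cells with stable hTAAR1 and Gα16; Dosing: single nominal final test compound concentration of 3 µM; Schedule: seeding 17-24 h prior, 75-min 37 °C, 30-min RT dye loading; Detection: kinetic Fluo-8 calcium fluorescence measurement; Measure: % inhibition from peak post-agonist over basal fluorescence ratio; Benchmarks: vehicle and agonist controls.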
OX1R antag-2: OX1R (human) antagonism; O43613; OX1R-expressing cells, FRET antagonist read-out; inhibition, % at 6.6 µM; hit rate 1.8% among 330,000; in the data active means inhibition mostly above about 38%, no sharp cut-off; inactive means mostly below about 40%;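 further: 0% = agonist challenge alone and 100% = reference antagonist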
CHO parental Ca: signal in parental CHO cells, OX1R antagonist counter-screen | parental CHO-K1, ATP-induced calcium, Fluo-8 fluorescence | inhibition, % at 5.6 µM | hit rate 0.63% among 330,000;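 active means inhibition above that plate's mean sample inhibition plus 3 SD, cut at about 26% in these data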;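 further: 0% = ATP-challenged DMSO wells and 100% = DMSO wells without ATP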
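Test system: untransfected parental CHO cell line. Compound: one dose, 5.6 µM nominal. Detection: intracellular calcium via Fluo-8 no-wash fluorescent dye. Measure: % inhibition. Benchmarks: ATP-challenged DMSO wells low, unchallenged DMSO wells high.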
TAAR1 nonsel count: counter-screen for TAAR1 antagonists: nonselective antagonists; shares compounds with TAAR1 antag; counterscreen cell line, calcium fluorescence, antagonist mode; inhibition, % at 3 µM; hit rate 77% among 2,400; in the data active means inhibition above about 22%;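 further: CHO-Ga16 host cells stimulated with ATP at an EC80 level; 0% = agonist EC80 plus vehicle and 100% = vehicle without agonist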
TAAR1 ant conf: confirmation of human TAAR1 antagonists; inhibition, % at 3 µM; AID 651785; hit rate 40% among 2,400; shares compounds with TAAR1 antag; TAAR1-expressing cells, fluorescence antagonist read-out; in the data active means inhibition above about 49%;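 further: CHO-Ga16 host cells challenged with agonist PEA near its EC80; 0% = agonist at EC80 plus vehicle and 100% = vehicle with no agonist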
Ga16 nonsel ag: nonselective Ga16 agonism, counter-screen; shares compounds with TAAR1 antag; Ga16-expressing cells, calcium fluorescence, agonist counterscreen; activation, % at 3 µM; hit rate 18% among 2,400; AID 651953; in the data active means activation above about 12%;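 further: 0% = vehicle wells and 100% = saturating stimulus response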
TAAR1 ag count: activates human TAAR1 in antagonist counter-screen. hit rate 2% among 2,400. hTAAR1 cell line, fluorescence activation, agonist mode. shares compounds with TAAR1 antag. activation, % at 3 µM. AID 651955; in the data active means activation above about 37%;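 further: CHO cells stably expressing TAAR1 with calcium dye readout; 0% = DMSO vehicle and 100% = full agonist response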
* = called active by the depositor; · = no result shown. Only some compounds are listed: those with a hit (about 4.6% of all), similar ones and a draw of the others.

SMILES	GPR7 antag	OX1R antag-1	TAAR1 agonist	TAAR1 antag	OX1R antag-2	CHO parental Ca	TAAR1 nonsel count	TAAR1 ant conf	Ga16 nonsel ag	TAAR1 ag count
O=C(N/N=C/c1ccccc1F)c1ccc(COc2ccccc2Cl)o1	-5	-22	0	11	38	-21	·	·	·	·
c1ccc(-c2cn(C[C@H]3CC[C@@H]([C@@H]4CC[C@H](Cn5cc(-c6ccccc6)nn5)O4)O3)nn2)cc1	9	-43	13	9	36	-24	·	·	·	·
CC(C)NC(=O)C1(C)CCN1Cc1cccc(C#N)c1 (configuration not stated)	·	·	0	8	·	·	·	·	·	·
O=C(c1cc(-c2cccs2)nc2ccccc12)N1CCN(S(=O)(=O)c2ccccc2)CC1	-2	-36	23	48	3	-12	·	·	·	·
COC(=O)c1oc2c(c1C)C1(CCC2)SCCS1	0	-15	12	95*	22	-14	-1	83*	6	0
c1ccc(CCc2cn(C[C@H]3CC[C@@H]([C@@H]4CC[C@H](Cn5cc(CCc6ccccc6)nn5)O4)O3)nn2)cc1	8	-22	26	57*	17	-6	32*	57*	13*	13
CN(C(=O)c1sc2nc(N3CCOCC3)c3c(c2c1N)CCCC3)c1ccccc1	-4	-28	8	59*	38	-20	19	35	8	12
COc1ccccc1NC(=O)Nc1nc(CC(=O)Nc2cc(F)ccc2F)cs1	·	-22	11	60*	13	-3	34*	56*	10	11
CN(CC(=O)Nc1ccncc1)S(=O)(=O)c1ccc(Cl)cc1	-3	-12	5	-5	9	-10	·	·	·	·
COc1cc(/C=N/n2cnnc2)ccc1OC(=O)c1ccncc1	-8	-7	2	107*	3	-11	6	4	1	-1
O=c1c2ccccc2nc(/C=C/c2cc(Br)ccc2O)n1CCCO	-1	10	13	58*	7	-12	13	20	6	11
CC(c1ccco1)N(C(=O)c1ccccc1NS(=O)(=O)c1ccc(Cl)cc1)c1ccccn1 (configuration not stated)	-3	-3	5	-3	32	-12	·	·	·	·
Cc1ccc(S(=O)(=O)N2CCOCC2)cc1NC(=O)CNc1ccccc1N1CCCC1=O	·	·	1	-3	·	·	·	·	·	·
COc1cc(OC)c(OC)cc1CNC(=O)c1cccc(S(=O)(=O)N2CCc3ccccc3C2)c1	·	·	12	68*	·	·	47*	57*	14*	8
COc1ccc(CNC(=O)COc2cc3c(c4oc(=O)cc(C)c24)CCC(C)(C)O3)c(OC)c1	·	·	2	73*	·	·	25*	45	6	8
O=C(NCc1ccccc1)c1cc(C2COCCN2C(=O)c2ccc3c(c2)CCO3)on1 (configuration not stated)	·	·	1	2	·	·	·	·	·	·
CCOC(=O)c1cc2c(=O)n3ccccc3nc2n(Cc2ccco2)c1=NC(=O)c1cccc(OC)c1	-1	-21	9	56*	41	-15	25*	33	4	2
OC(c1ccccc1)(c1ccccc1)C1CCN(CCCOc2ccc(-c3cncnc3)cc2)CC1	·	·	29	18	·	·	·	·	·	·
CCc1ccc(NC(=O)c2ccc3c(c2)CCN3S(C)(=O)=O)cc1	·	·	6	12	·	·	·	·	·	·
O=C1NC[C@@H](CCCCN2C[C@H](Cc3ccc(O)cc3)N(CC3CCCCC3)C(=O)C2=O)N(CCc2ccccc2)C1=O	·	·	3	-19	·	·	·	·	·	·
CCOC(=O)Nc1ccc2c(c1)N(C(=O)CN1CCN(C)CC1)c1ccccc1S2	-1	-17	16	4	-2	-16	·	·	·	·
CSc1ccc(CCNC(=O)c2ccc(CS(=O)Cc3ccc(Cl)cc3)o2)cc1 (configuration not stated)	14	-12	9	53*	21	-23	32*	43	11	8
C=CCN1C(c2ccc(Br)cc2)=CS/C1=C(\C#N)c1nnc(N2CCOCC2)n1-c1ccccc1	·	·	7	58*	·	·	24*	23	5	6
CC(C)CCNC(=O)c1cc(-c2cccs2)nc2ccccc12	6	-30	8	66*	2	-9	29*	46	6	3
COc1ccccc1N1CCN(C(=O)c2cc(C)oc2C)CC1	-6	-18	9	0	19	-6	·	·	·	·
SMILES	GPR7 antag	OX1R antag-1	TAAR1 agonist	TAAR1 antag	OX1R antag-2	CHO parental Ca	TAAR1 nonsel count	TAAR1 ant conf	Ga16 nonsel ag	TAAR1 ag count
O=C(C1=C[C@@H](c2csc3ccccc23)C[C@@H](OCc2ccc(CO)cc2)O1)N1CCOCC1	-6	-2	32	57*	22	-1	26*	35	6	6
CCCc1c(C(=O)N/N=C/c2c[nH]c3ccccc23)nnn1-c1nonc1N	·	·	29	63*	·	·	32*	47	12*	12
O=C(Nc1ccc(NC(=S)NC(=O)c2ccccc2F)cc1)c1cccs1	-3	-30	11	52*	32	0	20	28	9	10
Nc1[nH]c(C(=O)c2ccc(Br)cc2)c(-c2ccc(F)cc2)c1C(=O)NCCc1c[nH]c2ccccc12	·	·	1	-8	·	·	·	·	·	·
COCCn1c(-c2ccc(OC)cc2)nc2ccccc21	-12	-32	1	6	32	-14	·	·	·	·
COC(=O)[C@@]12C[C@@H](CC(=O)NCC34CC5CC(CC(C5)C3)C4)C(=O)N(CCc3ccc(OC)c(OC)c3)C1=CCC(C)(C)C2	·	·	-2	-6	·	·	·	·	·	·
Cc1cc(/C=N/NC(N)=S)c(C)n1-c1ccc(Br)cc1	11	-4	2	95*	10	-15	15	92*	12*	17
O=C(Nc1ccc([N+](=O)[O-])c(NC(=O)c2cccnc2)c1)c1cccnc1	·	1	0	1	8	-3	·	·	·	·
Oc1c(N=NC(=S)Nc2ccccc2F)c2ccccc2n1Cc1ccccc1F	-10	-19	7	54*	42	-1	-2	30	5	4
CCCNC(=O)c1ccccc1NC(=O)c1ccc2c(c1)NC(=O)C(C)S2 (configuration not stated)	0	-34	9	59*	43	-27	27*	49*	7	14
CC(C)(C)c1ccc(OCc2ccc(C(=O)Nc3cccnc3)o2)cc1	-7	35	9	75*	8	29*	50*	61*	11	12

Compound activity from PubChem.
